From PubChem
SDO1 yeast rescue: sdo1-depleted yeast growth rescue; S. cerevisiae sdo1-depleted JHY4D growth rescue, OD600 30 h; active compounds read high; pdr5 snq2 efflux-pump mutant strain; z-score at 10 µM; 0.21% of 140,000 active; AID 817;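 active = z-score above 3 at both the 24 hr and the 30 hr optical density reads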;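 also: z-score against mean and SD of all compound wells on the same plate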
STAT1 act: increases IFN-gamma driven STAT1 reporter signal. activation (% of control), % at 5.5 µM. NIH 3T3 STAT1-luciferase reporter, luminescence; 100% = IFN-gamma alone, no compound. 2.6% of 200,000 active. AID 932;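 active = activation above the screen-wide mean activation plus 3 SD, cut at about 130% in these data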;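 also: raw ratio to IFN-gamma control signal so 100% means no change and 0% no light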
NF-kB neuron act: raises NF-kB expression in human neuronal cells | NF-kB reporter expression; active compounds read high | fold change at 12.5 µM | 1.6% of 190,000 active | AID 1239; in the data active = fold change above about 3.3
FLuc inh counter: counter-screen for luciferase assay inhibitors: firefly luciferase inhibition; AID 1006; ATPLite firefly luciferase biochemical luminescence, 10 min; 1.5% of 200,000 active; P08659; inhibition, % at 10 µM;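 active = inhibition above about 50% when tested at 10 µM, limit read from the data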
Target sequence (P08659 whole entry, looked up): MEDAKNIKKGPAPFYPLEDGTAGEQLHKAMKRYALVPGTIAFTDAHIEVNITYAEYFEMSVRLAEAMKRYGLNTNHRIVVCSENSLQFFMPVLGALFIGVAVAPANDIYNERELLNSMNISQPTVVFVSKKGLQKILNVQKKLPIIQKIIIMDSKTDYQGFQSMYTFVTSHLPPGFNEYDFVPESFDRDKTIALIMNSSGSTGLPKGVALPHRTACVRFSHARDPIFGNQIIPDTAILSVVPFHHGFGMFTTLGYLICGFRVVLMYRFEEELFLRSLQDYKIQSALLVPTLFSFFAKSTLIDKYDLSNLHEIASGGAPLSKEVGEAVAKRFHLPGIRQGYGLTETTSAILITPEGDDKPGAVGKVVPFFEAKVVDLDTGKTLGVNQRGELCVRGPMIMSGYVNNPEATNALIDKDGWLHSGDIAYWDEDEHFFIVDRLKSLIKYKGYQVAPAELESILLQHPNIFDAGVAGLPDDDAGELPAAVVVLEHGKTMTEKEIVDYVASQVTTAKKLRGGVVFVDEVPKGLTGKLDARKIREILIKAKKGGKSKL
APP 5'UTR act: APP 5'UTR luciferase reporter activation | activation, % at 2 µM | 1% of 190,000 active | SH-SY5Y APP 5'UTR luciferase reporter, luminescence; zero percent = DMSO vehicle wells;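 active = activation above a set limit, based on mean plus 3 SD of controls, cut at about 140% in these data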
FLuc act counter: affects firefly luciferase, flagging false hits in luciferase stimulation screens. AID 1027. activation factor at 10 µM. P08659. ATPlite luciferase biochemical, luminescence, 10 min; 0 = ATP-free wells, 1 = DMSO control. 200,000 tested, under 10 active;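 active = luciferase activation factor, scaled between plate controls, of at least 2 with compound at 10 µM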
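System: luciferase plus luciferin reagent, cell-free; medium: PBS as buffer for the ATP substrate; dosing: test compounds dosed from 2 mM stocks in 100% DMSO; timing: 10 min post-reagent at room temperature; measured by: luminescence measurement of luciferase light output; evaluation: luciferase activation, seen as luminescence increase over controls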
* = called active by the depositor; . = not tested or not shown. This is a sample that favours compounds with a hit; in the whole collection about 4.3% have one here.

SMILES | SDO1 yeast rescue | STAT1 act | NF-kB neuron act | FLuc inh counter | APP 5'UTR act | FLuc act counter
Nc1cccnc1Sc1cc(Cl)c(Cl)cc1Cl | -2 | 93 | 0.98 | -2 | 7 | 1
O=C(Oc1ccc(-c2cnc3ccccc3n2)cc1)c1cc([N+](=O)[O-])ccc1Cl | -1.3 | 103 | 1.7 | -1 | 71 | 1
COc1ccc(COCC(O)CN2CC(C)OC(C)C2)cc1OC (stereo unspecified) | 0.45 | 99 | 1.5 | -6 | 4 | 1.1
CC(c1ccco1)N(C(=O)C12CC3(C)CC(C)(CC(C)(C3)C1)C2)c1ccccn1 (stereo unspecified) | -0.51 | 98 | 0.92 | -9 | -1 | 1.1
CCOc1ccc(NC(=O)c2cnccn2)cc1 | -0.15 | 126 | 3.3 | 72* | 150* | 0.3
C#CCNC(=O)/C=C/c1ccc(OC)cc1 | -0.16 | 120 | 2 | 21 | 55 | 0.8
Cc1nn2cc(-c3ccc(-c4ccccc4)cc3)nc2s1 | -2 | 113 | 4.4* | 23 | 117 | 0.8
Clc1ccc(/C=C/c2ncc3ccccn23)cc1 | . | 144* | 3.7* | 67* | 127 | 0.3
COc1ccc(-c2ccc(-c3nnn(CC(=O)N4CCOCC4)n3)cc2)cc1 | -0.61 | 114 | 2.2 | 74* | 37 | 0.3
CN1CCN(/N=C/c2ccc(-c3ccccc3)cc2)CC1 | . | 116 | 3.8* | 11 | 75 | 0.9
COc1ccc(C(=O)Nc2ccc3c(c2)nc2n3CCSC2)cc1 | -0.54 | 125 | 0.95 | 66* | 82 | 0.3
NS(=O)(=O)c1ccc(N/C=C\C(=O)c2ccncc2)cc1 | . | 108 | 1.1 | -1 | -23 | 1
CCOC(=O)c1[nH]c2ccc(C)cc2c1N | 0.08 | 120 | 3.5* | 51* | 111 | 0.5
Cc1cccc(S(=O)(=O)NNC(=O)c2sc(C)nc2C)c1 | 0.21 | 86 | 1.1 | -6 | 7 | 1.1
CS(=O)(=O)N1CCN(C(=O)c2cc(-c3ccccc3)nc3ccccc23)CC1 | 1.2 | 103 | 0.95 | 11 | -6 | 0.9
COc1ccc(C2=NN(C)C(=NCc3ccccc3)SC2)cc1 | 0.15 | 103 | 1.2 | -6 | -6 | 1.1
CC(C)N=C1NN=C(c2ccc(Cl)c(Cl)c2)CS1 | . | 136* | 8.6* | 64* | 172* | 0.4
O=C(c1ccc2ccccc2c1)N1CCN(c2ccc(O)cc2)CC1 | -0.62 | 99 | 4.1* | -5 | 21 | 1.1
CN(C)c1ccc(-c2ccncc2)cc1 | . | . | . | 2 | . | 1
Brc1ccc(-c2nnc(-c3ccc4c(c3)OCO4)o2)o1 | -1.3 | 115 | 4* | 60* | 5 | 0.4
COc1ccccc1C(=O)NCc1ccc2c(c1)OCO2 | 1 | 106 | 1.3 | -1 | 27 | 1
O=C(Nc1cnc2ccccc2c1)c1cccnc1 | 0.82 | 134* | 3.6* | 11 | 106 | 0.9
Cc1ccc2c(c1)N(CC(=O)N1CCN(c3nc4ccccc4s3)CC1)C(=O)C(C)O2 (stereo unspecified) | 1.3 | 104 | 0.67 | -4 | 20 | 1
Cc1ccc(C2=NNC(c3cccc(F)c3)S2)cc1 (stereo unspecified) | . | 55 | 3.4* | 84* | 165* | 0.2
O=C(O)C1=C(C(=O)Nc2cccc(C(F)(F)F)c2)CCCC1 | . | 96 | 1.1 | 0 | -11 | 1
SMILES | SDO1 yeast rescue | STAT1 act | NF-kB neuron act | FLuc inh counter | APP 5'UTR act | FLuc act counter
CN=c1scc(-c2cccs2)n1/N=C/c1ccccc1O | -0.03 | 58 | 0.17 | 94* | -53 | 0.1
Cc1ccc(-n2nnc3c(SCC(=O)NCC4CCCO4)ncnc32)cc1 (stereo unspecified) | -0.45 | 105 | 1.2 | 55* | -8 | 0.4
Cc1cc2cc(CNC(=O)c3ccc(C)c([N+](=O)[O-])c3)ccc2[nH]1 | -2.3 | 97 | 0.8 | -2 | -10 | 1
COc1ccc(OC)c(C(=O)c2coc3ccc(OC(C)=O)cc23)c1 | -1.1 | 101 | 1.4 | -6 | 14 | 1.1
Fc1ccc(-c2cnc(-c3cccs3)o2)cc1 | -0.88 | 142* | 1.8 | 35 | 70 | 0.7
Brc1cccc(-c2n[nH]c(-c3ccccc3)n2)c1 | -2.1 | 138* | 3.9* | 12 | 132 | 0.9
Cc1ccsc1/C=N/Nc1ncc(Cl)cc1Cl | -0.38 | 140* | 2.4 | 32 | . | 0.7
CC(NC(=O)CSCc1ccc(Br)cc1)c1ccccc1 (stereo unspecified) | . | 97 | . | 0 | -2 | 1
CCOc1cc(/C=N/NC(=O)Nc2ccccc2)ccc1O | . | 127 | 2.8 | 36 | 69 | 0.6
CC(C)(C)c1cc(C(=O)N2CCN(c3ncccn3)CC2)ccn1 | -0.24 | 96 | 4.8* | -6 | 4 | 1.1
CCOC(=O)C1CCCN(C(=O)c2cc(-c3ccccc3)nc3ccccc23)C1 (stereo unspecified) | . | 87 | 1.1 | 1 | 0 | 1
COc1ccc(CCNC(=O)c2ccc3c(SCC(=O)O)c4c(nc3c2)CCCC4)cc1OC | . | 101 | 0.9 | -1 | -10 | 1
Cc1ccc(-c2cnc3cc(C)nn3c2)cc1 | . | 80 | 5.7* | 91* | 147* | 0.1
O=C(NC(=S)Nc1ccc2ncccc2c1)c1ccccc1 | . | 131* | 1.1 | 24 | 60 | 0.8
COc1ccc(C(=O)O/N=C2\CCS(=O)(=O)c3sccc32)cc1 | . | 111 | 1.9 | 30 | 14 | 0.7
Cc1cccc(-c2noc(-c3ccc4c(c3)OCO4)n2)c1 | . | 86 | . | 82* | 186* | 0.2
Cc1ccc(NC(=O)c2ccc(OC(=O)c3ccco3)cc2)cc1 | 0.99 | 134* | 2.8 | -2 | 15 | 1
O=C(CSc1nnc(NC2CCCCC2)s1)Nc1ccc2c(c1)C(=O)c1ccccc1C2=O | . | 139* | 1.2 | 2 | 86 | 1
Cc1ccc(NCCC(=O)c2cccs2)cc1 | . | 150* | 0.88 | 10 | 22 | 0.9
Cc1nc2c(ccc3nc(NC(=O)C4CC4)sc32)s1 | . | 156* | 4.7* | 28 | 25 | 0.7
Cc1ccc(-c2cc(C(=O)NC3=NCCS3)c3ccccc3n2)cc1C | -0.99 | 118 | 1 | 65* | 49 | 0.3
Cc1cccc(N(C(=O)c2snc(C(N)=O)c2N)C(C)C(=O)NCC2CCCO2)c1 (stereo unspecified) | . | 101 | 1.1 | -2 | -21 | 1
Cc1cc(C(=O)Nc2nc3c(s2)CCCC3)no1 | 0.18 | 139* | 5.1* | 50 | 152* | 0.5
COc1ccc(C2NN=C(c3ccc(C)cc3)S2)cc1OC (stereo unspecified) | . | 136* | 3.5* | 79* | 164* | 0.2
O=C(N1CCN(c2cccc(Cl)c2)CC1)C1(c2cccs2)CCOCC1 | -1.1 | 111 | 0.97 | 3 | 3 | 1
COc1ccccc1C(=O)O/N=C(\N)c1ccc(Cl)cc1 | -1.7 | 140* | 5.4* | 17 | 70 | 0.8
COc1cccc(N2C(=O)C(c3ccccc3)=C(c3nc4ccccc4s3)C2NC(C)=O)c1 (stereo unspecified) | -1.2 | 97 | 0.8 | -6 | -8 | 1.1
S=C(c1ccc(-c2ccccc2Cl)o1)N1CCOCC1 | -1.4 | 119 | 2.5 | 25 | 36 | 0.7
CCOC(=O)N1CCN(C(=O)CSc2nnc(-c3ccc(C(C)(C)C)cc3)o2)CC1 | -0.57 | 87 | 1.2 | 53* | 7 | 0.5
c1ccc(-c2onc3cc4c(cc23)OCCO4)cc1 | -0.56 | 146* | 3.8* | 22 | 88 | 0.8
